Source: ChEMBL document CHEMBL1153919, “Pyrano[2,3-e]isoindol-2-ones, new angelicin heteroanalogues” (Bioorg Med Chem Lett, 2009)
The source made the active and inactive calls. No cut-off for these calls is given here.

Experiments:
LoVo [1] = assay: Phototoxicity against human LoVo cells exposed to irradiation with 2.5 J/cm'2 UVA light prior to 72 hrs drug exposure by MTT assay; type: functional, cell-based; conditions: light or radiation study
In short: (§1)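 Phototoxicity panel: NCTC-2544 keratinocytes, LoVo adenocarcinoma, K562 and Jurkat leukemia cells. Cells with compound received UVA at 2.5 or 3.75 J/cm2. Cell growth was measured by MTT after 72 h of exposure. IC50 is the concentration inhibiting growth by 50%.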

[2] = Cytotoxicity against human NCTC-2544 cells after 72 hrs by MTT assay; type: cell-based; conditions: NCTC-2544, 72 h
Jurkat [3] = assay: Cytotoxicity against human Jurkat cells after 72 hrs by MTT assay; type: functional, cell-based
Jurkat [4] = assay: Phototoxicity against human Jurkat cells exposed to irradiation with 2.5 J/cm'2 UVA light prior to 72 hrs drug exposure by MTT assay; type: functional, cell-based; conditions: light or radiation study; in short: as §1
LoVo [5] = assay: Phototoxicity against human LoVo cells exposed to irradiation with 3.75 J/cm'2 UVA light prior to 72 hrs drug exposure by MTT assay; type: functional, cell-based; conditions: light or radiation study; in short: as §1
[6] = Phototoxicity against human NCTC-2544 cells exposed to irradiation with 2.5 J/cm'2 UVA light prior to 72 hrs drug exposure by MTT assay; type: cell-based; conditions: NCTC-2544, light or radiation study; in short: as §1
K562 [7] = assay: Phototoxicity against human K562 cells exposed to irradiation with 2.5 J/cm'2 UVA light prior to 72 hrs drug exposure by MTT assay; type: functional, cell-based; conditions: K562, light or radiation study; in short: as §1
[8] = Phototoxicity against human NCTC-2544 cells exposed to irradiation with 3.75 J/cm'2 UVA light prior to 72 hrs drug exposure by MTT assay; type: cell-based; conditions: NCTC-2544, light or radiation study; in short: as §1
LoVo [9] = assay: Cytotoxicity against human LoVo cells after 72 hrs by MTT assay; type: functional, cell-based
K562 [10] = assay: Phototoxicity against human K562 cells exposed to irradiation with 3.75 J/cm'2 UVA light prior to 72 hrs drug exposure by MTT assay; type: functional, cell-based; conditions: K562, light or radiation study; in short: as §1
Jurkat [11] = assay: Phototoxicity against human Jurkat cells exposed to irradiation with 3.75 J/cm'2 UVA light prior to 72 hrs drug exposure by MTT assay; type: functional, cell-based; conditions: light or radiation study; in short: as §1
K562 [12] = assay: Cytotoxicity against human K562 cells after 72 hrs by MTT assay; type: functional, cell-based; conditions: K562, 72 h
Jurkat [13] = assay: Cell cycle arrest in 2.5 J/cm'2 UVA light irradiated human Jurkat cells assessed as accumulation at G1 phase at 5 uM after 24 hrs by DNA cytometry; type: functional
In short: (§2)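 Jurkat (T-cell leukemia) cells were UVA-irradiated at 2.5 J/cm2 in the presence of 5 µM compound. DNA content was analysed by flow cytometry 24 h after irradiation. Controls were non-irradiated cells and cells irradiated without compound. A representative experiment is shown, repeated two times.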

Jurkat [14] = assay: Induction of lipid peroxidation in 2.5 J/cm'2 UVA light irradiated human Jurkat cells at 10 uM by TBARS test; type: functional, cell-based
Jurkat [15] = assay: Induction of lipid peroxidation in 2.5 J/cm'2 UVA light irradiated human Jurkat cells at 20 uM by TBARS test; type: functional, cell-based
Jurkat [16] = assay: Induction of lipid peroxidation in 2.5 J/cm'2 UVA light irradiated human Jurkat cells at 5 uM by TBARS test; type: functional, cell-based
Jurkat [17] = assay: Cell cycle arrest in 2.5 J/cm'2 UVA light irradiated human Jurkat cells assessed as accumulation at subG1 phase at 5 uM after 24 hrs by DNA cytometry; type: functional; in short: as §2
Jurkat [18] = assay: Cell cycle arrest in 2.5 J/cm'2 UVA light irradiated human Jurkat cells assessed as accumulation at S phase at 5 uM after 24 hrs by DNA cytometry; type: functional; in short: as §2
Jurkat [19] = assay: Cell cycle arrest in 2.5 J/cm'2 UVA light irradiated human Jurkat cells assessed as accumulation at G2/M phase at 5 uM after 24 hrs by DNA cytometry; type: functional; in short: as §2

Row | SMILES | IC50 (LoVo [1]) [µM] | IC50 [2] [µM] | IC50 (Jurkat [3]) [µM] | IC50 (Jurkat [4]) [µM] | IC50 (LoVo [5]) [µM] | IC50 [6] [µM] | IC50 (K562 [7]) [µM] | IC50 [8] [µM] | IC50 (LoVo [9]) [µM] | IC50 (K562 [10]) [µM] | IC50 (Jurkat [11]) [µM] | IC50 (K562 [12]) [µM] | Activity (Jurkat [13]) [%] | Activity (Jurkat [14]) | Activity (Jurkat [15]) | Activity (Jurkat [16]) | Activity (Jurkat [17]) [%] | Activity (Jurkat [18]) [%] | Activity (Jurkat [19]) [%]
1 | CCOC(=O)c1cc2c(oc1=O)-c1cn(Cc3ccccc3)cc1CC2 | > 20 | > 20 | > 20 | > 20 | > 20 | > 20 | > 20 | > 20 | > 20 | > 20 | > 20 | > 20 |  |  |  |  |  |  | 
2 | CCOC(=O)c1cc2c(oc1=O)-c1c(c(C(=O)OCC)n(Cc3ccc(C)cc3)c1C)CC2 | > 20 | > 20 | > 20 | 16.1 | 15 | > 20 | 13.5 | 17 | > 20 | 9.3 | 12.8 | > 20 |  |  |  |  |  |  | 
3 | CCOC(=O)c1[nH]c(C)c2c1CCc1cc(C(=O)OCC)c(=O)oc1-2 | > 20 | > 20 | > 20 | > 20 | > 20 | > 20 | > 20 | > 20 | > 20 | > 20 | > 20 | > 20 |  |  |  |  |  |  | 
4 | CCOC(=O)c1c2c(c(C)n1Cc1ccc(OC)cc1)-c1oc(=O)c(C(=O)OC)cc1CC2 | > 20 | > 20 | > 20 | > 20 | > 20 | > 20 | > 20 | > 20 | > 20 | 12.6 | 11.8 | > 20 |  |  |  |  |  |  | 
5 | CCOC(=O)c1c2c(c(C)n1Cc1ccccc1)-c1oc(=O)c(C(=O)OC)cc1CC2 | 7.7 | > 20 | > 20 | 8.4 | 7.3 | 14 | 6.1 | 10 | > 20 | 2.7 | 3.7 | > 20 | 44.7 | Active | Active | Active | 14.8 | 44.2 | 11.7
6 | CCOC(=O)c1cc2ccc3c(C(=O)OCC)[nH]c(C)c3c2oc1=O | > 20 | > 20 | > 20 | > 20 | 17.8 | > 20 | > 20 | > 20 | > 20 | > 20 | > 20 | > 20 |  |  |  |  |  |  | 
7 | O=c1ccc2ccc3occc3c2o1 [ANGELICIN] |  | > 20 | > 20 |  |  | 4.2 |  |  | > 20 |  |  | > 20 |  |  |  |  |  |  | 
8 | CCOC(=O)c1cc2c(oc1=O)-c1c(c(C(=O)OCC)n(Cc3ccc(OC)cc3)c1C)CC2 | > 20 | > 20 | > 20 | > 20 | > 20 | > 20 | > 20 | > 20 | > 20 | 14 | 13.5 | > 20 |  |  |  |  |  |  | 
9 | CCOC(=O)c1cc2c(oc1=O)-c1cn(C)cc1CC2 | > 20 | > 20 | > 20 | > 20 | > 20 | > 20 | > 20 | > 20 | > 20 | > 20 | > 20 | > 20 |  |  |  |  |  |  | 
10 | CCOC(=O)c1cc2c(oc1=O)-c1cn(-c3ccccc3)cc1CC2 | > 20 | > 20 | > 20 | > 20 | > 20 | > 20 | > 20 | > 20 | > 20 | > 20 | > 20 | > 20 |  |  |  |  |  |  | 
